{
  "source": "ChEMBL document CHEMBL5696444",
  "about": "(Nat Commun, 2017)",
  "key": {"HCT-116 [1]": {"tested_on": "HCT-116", "assay": "Induction of apoptosis in human HCT-116 cells assessed as necrosis cells at 0.1 uM incubated for > 6 hrs by annexin V/PI staining based analysis (Rvb=0.55%)", "format": "functional"}, "HCT-116 [2]": {"tested_on": "HCT-116", "assay": "Induction of apoptosis in human HCT-116 cells assessed as viable cells at 0.5 uM incubated for > 6 hrs by annexin V/PI staining based analysis (Rvb=90.04%)", "format": "functional", "conditions": "read-out: Activity"}, "HCT-116 [3]": {"tested_on": "HCT-116", "assay": "Induction of apoptosis in human HCT-116 cells assessed as early apoptosis at 0.5 uM incubated for > 6 hrs by annexin V/PI staining based analysis (Rvb=3.29%)", "format": "functional"}, "HCT-116 [4]": {"tested_on": "HCT-116", "assay": "Induction of apoptosis in human HCT-116 cells assessed as late apoptosis at 5 uM incubated for > 6 hrs by annexin V/PI staining based analysis (Rvb=6.12%)", "format": "functional"}, "[5]": {"target": "Dual specificity protein kinase CLK2 (Homo sapiens, UniProt P49760)", "sequence (P49760 whole entry, looked up)": "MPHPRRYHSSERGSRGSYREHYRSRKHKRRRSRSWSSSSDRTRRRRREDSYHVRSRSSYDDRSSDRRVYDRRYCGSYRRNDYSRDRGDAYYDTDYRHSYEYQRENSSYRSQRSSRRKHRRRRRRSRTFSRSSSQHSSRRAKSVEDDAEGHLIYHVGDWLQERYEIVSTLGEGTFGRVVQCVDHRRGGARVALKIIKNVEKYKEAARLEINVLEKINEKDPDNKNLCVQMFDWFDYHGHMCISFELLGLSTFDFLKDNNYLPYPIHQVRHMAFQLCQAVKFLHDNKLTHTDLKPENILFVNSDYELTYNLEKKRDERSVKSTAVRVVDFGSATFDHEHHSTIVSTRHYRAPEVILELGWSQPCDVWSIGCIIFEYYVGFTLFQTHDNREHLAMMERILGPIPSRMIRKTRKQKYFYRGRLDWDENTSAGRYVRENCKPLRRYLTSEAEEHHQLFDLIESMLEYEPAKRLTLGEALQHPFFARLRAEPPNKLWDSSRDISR", "assay": "Inhibition of N-terminal FLAG-tagged human CLK2 at 123 nM in the presence of ATP by Kinome scan method relative to control", "conditions": "time > 6.0 hrs"}, "[6]": {"target": "Dual specificity tyrosine-phosphorylation-regulated kinase 3 (Homo sapiens) (UniProt O43781)", "assay": "Inhibition of DYRK3 (unknown origin) at 1110 nM in the presence of ATP by Kinome scan method relative to control", "conditions": "time > 6.0 hrs"}, "[7]": {"target": "Tyrosine-protein kinase ABL1 (Homo sapiens) (UniProt P00519)", "sequence (P00519 whole entry)": "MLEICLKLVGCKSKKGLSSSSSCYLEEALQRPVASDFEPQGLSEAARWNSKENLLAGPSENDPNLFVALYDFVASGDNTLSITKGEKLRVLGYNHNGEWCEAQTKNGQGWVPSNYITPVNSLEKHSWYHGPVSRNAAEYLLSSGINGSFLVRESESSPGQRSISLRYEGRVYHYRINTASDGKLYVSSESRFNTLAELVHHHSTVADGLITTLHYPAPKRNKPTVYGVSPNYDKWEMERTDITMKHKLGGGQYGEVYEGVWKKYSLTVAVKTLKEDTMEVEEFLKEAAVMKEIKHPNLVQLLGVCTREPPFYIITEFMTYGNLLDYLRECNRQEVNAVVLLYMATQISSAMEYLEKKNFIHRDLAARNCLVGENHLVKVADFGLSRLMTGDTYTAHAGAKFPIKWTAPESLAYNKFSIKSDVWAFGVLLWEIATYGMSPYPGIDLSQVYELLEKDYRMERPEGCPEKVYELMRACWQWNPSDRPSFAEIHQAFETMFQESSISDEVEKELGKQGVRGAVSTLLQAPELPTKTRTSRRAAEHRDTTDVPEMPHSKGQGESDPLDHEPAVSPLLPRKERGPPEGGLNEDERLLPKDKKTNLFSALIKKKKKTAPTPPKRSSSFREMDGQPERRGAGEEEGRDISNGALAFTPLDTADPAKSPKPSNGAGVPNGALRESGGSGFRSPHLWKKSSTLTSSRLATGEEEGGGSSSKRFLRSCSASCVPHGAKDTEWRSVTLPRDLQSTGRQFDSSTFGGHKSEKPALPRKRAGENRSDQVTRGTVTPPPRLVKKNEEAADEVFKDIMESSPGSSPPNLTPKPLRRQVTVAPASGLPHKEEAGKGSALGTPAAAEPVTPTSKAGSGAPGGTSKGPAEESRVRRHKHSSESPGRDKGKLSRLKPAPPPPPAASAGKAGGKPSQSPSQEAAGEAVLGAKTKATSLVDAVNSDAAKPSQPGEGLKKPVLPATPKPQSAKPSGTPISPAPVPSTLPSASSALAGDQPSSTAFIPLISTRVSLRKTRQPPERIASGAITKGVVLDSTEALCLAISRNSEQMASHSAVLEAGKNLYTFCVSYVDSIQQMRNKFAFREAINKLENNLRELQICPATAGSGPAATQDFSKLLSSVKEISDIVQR", "assay": "Inhibition of ABL1 (unknown origin) at 100 nM in the presence of ATP by Kinome scan method relative to control"}, "[8]": {"target": "Serine/threonine-protein kinase Chk2 (Homo sapiens) (UniProt O96017)", "sequence (O96017 whole entry)": "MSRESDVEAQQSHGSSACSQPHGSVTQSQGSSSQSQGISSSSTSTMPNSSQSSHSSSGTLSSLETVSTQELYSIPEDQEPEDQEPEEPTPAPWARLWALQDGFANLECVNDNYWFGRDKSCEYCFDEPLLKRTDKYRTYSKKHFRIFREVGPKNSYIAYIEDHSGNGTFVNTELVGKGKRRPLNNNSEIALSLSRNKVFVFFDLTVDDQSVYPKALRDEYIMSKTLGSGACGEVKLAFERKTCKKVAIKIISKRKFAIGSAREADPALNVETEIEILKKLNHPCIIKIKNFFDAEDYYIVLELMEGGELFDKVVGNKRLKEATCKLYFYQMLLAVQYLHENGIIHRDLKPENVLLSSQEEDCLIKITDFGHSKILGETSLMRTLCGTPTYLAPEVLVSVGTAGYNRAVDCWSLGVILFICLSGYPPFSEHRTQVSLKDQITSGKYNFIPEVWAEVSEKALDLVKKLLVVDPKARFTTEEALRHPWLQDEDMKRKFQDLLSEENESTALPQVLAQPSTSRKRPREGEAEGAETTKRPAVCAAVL", "assay": "Inhibition of CHEK2 (unknown origin) at 1000 nM in the presence of ATP by Kinome scan method relative to control"}, "[9]": {"target": "Casein kinase I isoform alpha (Homo sapiens) (UniProt P48729)", "sequence (P48729 2-337 limits assumed)": "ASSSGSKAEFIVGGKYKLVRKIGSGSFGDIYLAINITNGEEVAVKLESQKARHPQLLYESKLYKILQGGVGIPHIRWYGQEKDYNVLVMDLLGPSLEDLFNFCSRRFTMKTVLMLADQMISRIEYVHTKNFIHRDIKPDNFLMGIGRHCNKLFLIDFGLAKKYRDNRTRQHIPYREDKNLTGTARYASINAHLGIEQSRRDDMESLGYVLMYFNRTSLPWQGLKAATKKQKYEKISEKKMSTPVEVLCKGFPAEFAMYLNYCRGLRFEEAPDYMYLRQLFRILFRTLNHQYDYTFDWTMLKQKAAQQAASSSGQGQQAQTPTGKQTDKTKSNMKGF", "assay": "Inhibition of CSNK1A1 (unknown origin) at 1000 nM in the presence of ATP by Kinome scan method relative to control"}, "[10]": {"target": "Casein kinase I isoform delta (Homo sapiens) (UniProt P48730)", "assay": "Inhibition of CSNK1D (unknown origin) at 1000 nM in the presence of ATP by Kinome scan method relative to control"}, "[11]": {"target": "Ephrin type-A receptor 1 (Homo sapiens) (UniProt P21709)", "assay": "Inhibition of EPHA1 (unknown origin) at 100 nM in the presence of ATP by Kinome scan method relative to control"}, "[12]": {"target": "Ephrin type-A receptor 2 (Homo sapiens) (UniProt P29317)", "assay": "Inhibition of EPHA2 (unknown origin) at 1000 nM in the presence of ATP by Kinome scan method relative to control"}, "[13]": {"target": "Homeodomain-interacting protein kinase 1 (Homo sapiens) (UniProt Q86Z02)", "assay": "Inhibition of HIPK1 (unknown origin) at 1000 nM in the presence of ATP by Kinome scan method relative to control"}, "[14]": {"target": "Interleukin-1 receptor-associated kinase 4 (Homo sapiens) (UniProt Q9NWZ3)", "assay": "Inhibition of IRAK4 (unknown origin) at 1000 nM in the presence of ATP by Kinome scan method relative to control"}, "[15]": {"target": "Tyrosine-protein kinase JAK1 (Homo sapiens) (UniProt P23458)", "assay": "Inhibition of JAK1 (unknown origin) at 100 nM in the presence of ATP by Kinome scan method relative to control"}, "[16]": {"target": "Mitogen-activated protein kinase 14 (Homo sapiens) (UniProt Q16539)", "sequence (Q16539 whole entry)": "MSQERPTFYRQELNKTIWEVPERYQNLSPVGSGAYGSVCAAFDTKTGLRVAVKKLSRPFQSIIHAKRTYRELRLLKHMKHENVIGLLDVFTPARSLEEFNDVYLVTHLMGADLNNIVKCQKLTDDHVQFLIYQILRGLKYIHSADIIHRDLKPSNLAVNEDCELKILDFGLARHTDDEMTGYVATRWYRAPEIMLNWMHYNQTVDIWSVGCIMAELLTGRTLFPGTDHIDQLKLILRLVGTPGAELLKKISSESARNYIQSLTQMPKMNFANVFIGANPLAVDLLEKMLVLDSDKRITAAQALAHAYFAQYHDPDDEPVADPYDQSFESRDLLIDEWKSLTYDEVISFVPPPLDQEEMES", "assay": "Inhibition of MAPK14 (unknown origin) at 1000 nM in the presence of ATP by Kinome scan method relative to control"}, "[17]": {"target": "Serine/threonine-protein kinase Nek2 (Homo sapiens) (UniProt P51955)", "assay": "Inhibition of NEK2 (unknown origin) at 100 nM in the presence of ATP by Kinome scan method relative to control"}, "[18]": {"target": "Protein kinase C theta type (Homo sapiens) (UniProt Q04759)", "sequence (Q04759 whole entry, looked up)": "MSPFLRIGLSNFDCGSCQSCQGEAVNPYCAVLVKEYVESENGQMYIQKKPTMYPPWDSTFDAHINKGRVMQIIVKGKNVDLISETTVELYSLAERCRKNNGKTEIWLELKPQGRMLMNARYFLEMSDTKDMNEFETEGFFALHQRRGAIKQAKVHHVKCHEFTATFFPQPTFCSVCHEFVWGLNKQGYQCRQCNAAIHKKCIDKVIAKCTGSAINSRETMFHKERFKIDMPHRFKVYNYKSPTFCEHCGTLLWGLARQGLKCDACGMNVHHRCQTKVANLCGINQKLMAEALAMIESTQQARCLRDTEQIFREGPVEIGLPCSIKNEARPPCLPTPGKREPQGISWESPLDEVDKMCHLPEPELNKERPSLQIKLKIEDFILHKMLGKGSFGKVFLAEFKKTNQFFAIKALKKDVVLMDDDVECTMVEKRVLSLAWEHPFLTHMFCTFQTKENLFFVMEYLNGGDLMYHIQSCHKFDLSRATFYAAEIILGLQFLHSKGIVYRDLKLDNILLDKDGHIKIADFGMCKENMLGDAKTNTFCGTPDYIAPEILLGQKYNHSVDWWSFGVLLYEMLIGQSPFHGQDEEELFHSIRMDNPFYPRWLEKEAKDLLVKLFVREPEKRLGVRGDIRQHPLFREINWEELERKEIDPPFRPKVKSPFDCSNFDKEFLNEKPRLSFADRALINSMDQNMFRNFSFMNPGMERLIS", "assay": "Inhibition of PRKCQ (unknown origin) at 1000 nM in the presence of ATP by Kinome scan method relative to control"}, "[19]": {"target": "Proto-oncogene tyrosine-protein kinase receptor Ret (Homo sapiens) (UniProt P07949)", "assay": "Inhibition of RET (unknown origin) at 1000 nM in the presence of ATP by Kinome scan method relative to control"}, "[20]": {"target": "Ribosomal protein S6 kinase beta-1 (Homo sapiens) (UniProt P23443)", "assay": "Inhibition of RPS6KB1 (unknown origin) at 100 nM in the presence of ATP by Kinome scan method relative to control"}, "[21]": {"target": "Proto-oncogene tyrosine-protein kinase Src (Homo sapiens) (UniProt P12931)", "sequence (P12931 2-536 limits assumed)": "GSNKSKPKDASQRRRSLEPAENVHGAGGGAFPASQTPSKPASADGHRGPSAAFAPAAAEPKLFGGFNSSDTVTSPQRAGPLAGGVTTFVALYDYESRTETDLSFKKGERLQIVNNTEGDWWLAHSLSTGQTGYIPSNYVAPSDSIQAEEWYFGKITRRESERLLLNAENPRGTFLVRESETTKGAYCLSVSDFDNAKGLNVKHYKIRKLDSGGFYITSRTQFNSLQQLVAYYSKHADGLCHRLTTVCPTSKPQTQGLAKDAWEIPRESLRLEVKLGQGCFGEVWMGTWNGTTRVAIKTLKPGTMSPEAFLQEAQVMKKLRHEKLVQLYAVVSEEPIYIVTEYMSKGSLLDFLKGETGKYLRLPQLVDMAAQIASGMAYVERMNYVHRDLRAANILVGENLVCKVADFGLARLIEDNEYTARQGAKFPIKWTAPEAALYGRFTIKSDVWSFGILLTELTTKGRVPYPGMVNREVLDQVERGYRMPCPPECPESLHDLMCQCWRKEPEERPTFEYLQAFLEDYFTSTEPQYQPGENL", "assay": "Inhibition of SRC (unknown origin) at 100 nM in the presence of ATP by Kinome scan method relative to control"}, "[22]": {"target": "Angiopoietin-1 receptor (Homo sapiens) (UniProt Q02763)", "assay": "Inhibition of TEK (unknown origin) at 1000 nM in the presence of ATP by Kinome scan method relative to control"}, "[23]": {"target": "Calcium/calmodulin-dependent protein kinase type 1 (Homo sapiens) (UniProt Q14012)", "sequence (Q14012 whole entry, looked up)": "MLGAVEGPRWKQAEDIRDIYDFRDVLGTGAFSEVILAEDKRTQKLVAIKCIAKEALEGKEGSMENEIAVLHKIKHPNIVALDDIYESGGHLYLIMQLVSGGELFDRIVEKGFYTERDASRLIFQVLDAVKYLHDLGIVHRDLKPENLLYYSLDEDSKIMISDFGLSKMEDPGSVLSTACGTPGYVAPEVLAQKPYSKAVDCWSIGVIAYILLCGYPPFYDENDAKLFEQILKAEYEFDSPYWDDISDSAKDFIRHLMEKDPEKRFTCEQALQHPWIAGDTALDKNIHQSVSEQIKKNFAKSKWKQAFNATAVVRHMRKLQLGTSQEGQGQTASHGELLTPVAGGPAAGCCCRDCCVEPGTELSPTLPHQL", "assay": "Inhibition of CAMK1 (unknown origin) at 100 nM in the presence of ATP by Kinome scan method relative to control"}, "[24]": {"target": "Dual specificity protein kinase CLK1 (Homo sapiens) (UniProt P49759)", "sequence (P49759 whole entry, looked up)": "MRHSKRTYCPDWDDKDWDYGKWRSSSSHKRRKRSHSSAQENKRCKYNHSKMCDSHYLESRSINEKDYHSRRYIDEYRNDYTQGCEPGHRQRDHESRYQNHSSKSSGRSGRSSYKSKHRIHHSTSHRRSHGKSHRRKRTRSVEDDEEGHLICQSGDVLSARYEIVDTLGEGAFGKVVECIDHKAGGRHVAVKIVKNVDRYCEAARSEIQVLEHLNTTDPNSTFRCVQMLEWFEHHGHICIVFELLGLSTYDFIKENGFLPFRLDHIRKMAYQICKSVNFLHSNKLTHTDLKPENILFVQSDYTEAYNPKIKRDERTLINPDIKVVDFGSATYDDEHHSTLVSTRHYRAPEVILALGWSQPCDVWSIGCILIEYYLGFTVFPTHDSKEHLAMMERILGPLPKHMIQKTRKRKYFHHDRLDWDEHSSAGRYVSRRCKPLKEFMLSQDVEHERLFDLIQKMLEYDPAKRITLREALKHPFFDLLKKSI", "assay": "Inhibition of CLK1 (unknown origin) in human HCT-116 cells assessed as increase in CLK1 protein level at 0.5 to 0.1 uM incubated for 6 hrs by immunoblot analysis", "format": "cell-based", "conditions": "dose 0.5-0.1 µM", "in_short": "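HCT116 cells were treated for 3 or 6 h and lysed in SDS sample buffer (Tris-HCl pH 6.8), then boiled for 5 min. Lysates were run on 5–15% or 4–12% gradient gels and transferred to nitrocellulose or PVDF. Blots were blocked in milk or BSA/TBS-T and probed overnight at 4 °C with anti-phospho-SR (1H4, 1/1000), anti-SR, anti-CLK1 or anti-CLK3 antibodies, with GAPDH as loading control.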"}, "HCT-116 [25]": {"tested_on": "HCT-116", "assay": "Induction of cell cycle arrest in human HCT-116 cells assessed as S phase at 0.1 uM incubated for 6 hrs by flow cytometry analysis (Rvb=39.3%)", "format": "functional"}, "HCT-116 [26]": {"tested_on": "HCT-116", "assay": "Induction of cell cycle arrest in human HCT-116 cells assessed as G0/G1 phase at 0.5 uM incubated for 6 hrs by flow cytometry analysis (Rvb=35.0%)", "format": "functional"}, "HCT-116 [27]": {"tested_on": "HCT-116", "assay": "Induction of cell cycle arrest in human HCT-116 cells assessed as sub G0/G1 phase at 1 uM incubated for 6 hrs by flow cytometry analysis (Rvb=1.6%)", "format": "functional"}, "HCT-116 [28]": {"tested_on": "HCT-116", "assay": "Induction of cell cycle arrest in human HCT-116 cells assessed as G2/M phase at 5 uM incubated for 6 hrs by flow cytometry analysis (Rvb=25.8%)", "format": "functional"}},
  "note": "Calls of active or inactive are those of the source. The calls are words filed in the database; no cut-off is given here.",
  "data": [
    {"smiles": "CN1CCN(C(=O)C(C)(C)c2ccc(C(=O)Nc3cn4cc(-c5ccncc5)ccc4n3)cc2)CC1", "note": "[T3-CLK]", "values": [
      {"measurement": "Activity", "setting": "HCT-116 [1]", "result": 0.75, "unit": "%"},
      {"measurement": "viability at 0.5 µM", "setting": "HCT-116 [2]", "result": 89.4, "unit": "%"},
      {"measurement": "Activity", "setting": "HCT-116 [3]", "result": 3.04, "unit": "%"},
      {"measurement": "Activity", "setting": "HCT-116 [4]", "result": 8.23, "unit": "%"},
      {"measurement": "inhibition", "setting": "[5]", "result": 92, "unit": "%"},
      {"measurement": "inhibition", "setting": "[6]", "result": 4, "unit": "%"},
      {"measurement": "inhibition", "setting": "[7]", "result": 10, "unit": "%"},
      {"measurement": "inhibition", "setting": "[8]", "result": 24, "unit": "%"},
      {"measurement": "inhibition", "setting": "[9]", "result": -3, "unit": "%"},
      {"measurement": "inhibition", "setting": "[10]", "result": 4, "unit": "%"},
      {"measurement": "inhibition", "setting": "[11]", "result": -2, "unit": "%"},
      {"measurement": "inhibition", "setting": "[12]", "result": -6, "unit": "%"},
      {"measurement": "inhibition", "setting": "[13]", "result": 3, "unit": "%"},
      {"measurement": "inhibition", "setting": "[14]", "result": 42, "unit": "%"},
      {"measurement": "inhibition", "setting": "[15]", "result": 11, "unit": "%"},
      {"measurement": "inhibition", "setting": "[16]", "result": 6, "unit": "%"},
      {"measurement": "inhibition", "setting": "[17]", "result": 12, "unit": "%"},
      {"measurement": "inhibition", "setting": "[18]", "result": 4, "unit": "%"},
      {"measurement": "inhibition", "setting": "[19]", "result": -2, "unit": "%"},
      {"measurement": "inhibition", "setting": "[20]", "result": 2, "unit": "%"},
      {"measurement": "inhibition", "setting": "[21]", "result": 13, "unit": "%"},
      {"measurement": "inhibition", "setting": "[22]", "result": 0, "unit": "%"},
      {"measurement": "inhibition", "setting": "[23]", "result": 7, "unit": "%"},
      {"measurement": "inhibition", "setting": "[24]", "result": "Active"},
      {"measurement": "Activity", "setting": "HCT-116 [25]", "result": 45.5, "unit": "%"},
      {"measurement": "Activity", "setting": "HCT-116 [26]", "result": 18.4, "unit": "%"},
      {"measurement": "Activity", "setting": "HCT-116 [27]", "result": 1.5, "unit": "%"},
      {"measurement": "Activity", "setting": "HCT-116 [28]", "result": 34.5, "unit": "%"}
    ]}
  ]
}
